Test results published in ChEMBL document CHEMBL4316599, “Synthesis, in vitro and in vivo biological evaluation of substituted 3-(5-imidazo[2,1-b]thiazolylmethylene)-2-indolinones as new potent anticancer agents” (Eur J Med Chem, 2019).
Active and inactive are the calls of the source. The rule behind the calls is not given here.

Legend:
Melanoma cell line = test: Cytotoxicity against human melanoma cells after 48 hrs by SRB assay; type: functional
Outline: (§1)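 NCI-60 screen: single-dose pass at 10^-5 M, then a five-concentration assay from 10^-9 to 10^-4 M (highest 100 μM). Exposure was 48 h under standard NCI protocols. GI50, TGI and LC50 were derived per cell line and averaged by subpanel. Repeated tests are the mean of two experiments.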

Leukemia cell = test: Cytotoxicity against human leukemia cells after 48 hrs by SRB assay; type: functional; outline: as §1
[1] = Cytotoxicity against human COLON cells after 48 hrs by SRB assay; type: functional; outline: as §1
Renal cancer cell line = test: Cytotoxicity against human renal cancer cells after 48 hrs by SRB assay; type: functional; outline: as §1
Prostatic carcinoma cell = test: Cytotoxicity against human prostate cancer cells after 48 hrs by SRB assay; type: functional; outline: as §1
Breast carcinoma cell = test: Cytotoxicity against human breast cancer cells after 48 hrs by SRB assay; type: functional; outline: as §1
[2] = Cytotoxicity against human PHA-stimulated PBL after 72 hrs by MTT assay; type: cell-based; details: PHA-stimulated peripheral blood lymphocytes (PBL)
Outline: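 Lymphocytes from healthy donors were isolated on a Lymphoprep gradient and held overnight in RPMI-1640 with 10% FBS. Non-adherent cells were set at 5×10^5 cells/mL, either resting or stimulated with 2.5 μg/mL PHA. Cells were exposed to a range of compound concentrations for 72 h and viability read by MTT. GI50 is the mean ± SEM of three separate experiments.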

A549 [3] = test: Cell cycle arrest in human A549 cells assessed as accumulation of cells at G2/M phase after 24 hrs by propidium iodide staining-based flow cytometric analysis; type: functional
Outline: (§2)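 Cells exposed to a range of concentrations for 24 h (HeLa at 5×10^5 cells), then fixed in ice-cold 70% ethanol. Lysis buffer with RNase A and 0.1% Triton X-100 was applied before PI staining. DNA content was read by flow cytometry and G1/S/G2/M fractions taken from DNA histograms. Mean ± SEM of two independent experiments.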

HeLa [4] = test: Cell cycle arrest in human HeLa cells assessed as accumulation of cells at G2/M phase at 50 nM after 24 hrs by propidium iodide staining-based flow cytometric analysis relative to control; type: functional; outline: as §2
HT-29 [5] = test: Cell cycle arrest in human HT-29 cells assessed as accumulation of cells at G2/M phase at 50 nM after 24 hrs by propidium iodide staining-based flow cytometric analysis relative to control; type: functional; outline: as §2
HT-29 [6] = test: Cell cycle arrest in human HT-29 cells assessed as reduction in accumulation of cells at G1 phase up to 1000 nM after 24 hrs by propidium iodide staining-based flow cytometric analysis; type: functional; outline: as §2
A549 [7] = test: Cell cycle arrest in human A549 cells assessed as reduction in accumulation of cells at G1 phase up to 600 nM after 24 hrs by propidium iodide staining-based flow cytometric analysis; type: functional; outline: as §2
HeLa [8] = test: Cell cycle arrest in human HeLa cells assessed as reduction in accumulation of cells at S phase up to 1000 nM after 24 hrs by propidium iodide staining-based flow cytometric analysis; type: functional; outline: as §2
K562 [9] = test: Cell cycle arrest in human K562 cells assessed as mitotic index at IC50 by Giemsa staining-based assay (reference value: 3%); type: functional
K562 [10] = test: Cell cycle arrest in human K562 cells assessed as mitotic index at 10 times IC50 by Giemsa staining-based assay (reference value: 3%); type: functional
HeLa [11] = test: Cell cycle arrest in human HeLa cells assessed as increase in cyclin B1 expression at 50 nM after 24 hrs by Western blot analysis; type: functional, cell-based
Outline: (§3)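 HeLa cells treated 24 h, washed in ice-cold PBS and lysed on ice 30 min. Lysates were spun at 15000 x g, 4 °C. 10 µg protein run on SDS-PAGE and blotted to PVDF. Blots were blocked in 5% BSA overnight at 4 °C and probed 2 h at room temperature. Detection by HRP-secondary and ECL, with bands normalized to β-actin as fold of untreated. Three independent experiments, one-way ANOVA/Dunnett.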

HeLa [12] = test: Cell cycle arrest in human HeLa cells assessed as decrease in cdc2 phosphorylation at 50 to 250 nM after 24 hrs by Western blot analysis; type: functional, cell-based; outline: as §3
A549 [13] = test: Induction of apoptosis in human A549 cells at 25 nM after 24 to 48 hrs by Annexin V-FITC/propidium iodide staining-based flow cytometric analysis; type: functional, cell-based
Outline: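 A549 cells treated 24 or 48 h at 12.5–100 nM, then double-stained with annexin-V-FITC and PI. Phosphatidylserine exposure was read by flow cytometry. Mean ± SEM of three independent experiments.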

HeLa [14] = test: Induction of ROS generation in human HeLa cells at 250 nM after 12 to 24 hrs by H2-DCFDA staining-based assay; type: functional, cell-based
Outline: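 HeLa cells treated 6, 12, 24 or 48 h, then loaded with H2-DCFDA and analysed by flow cytometry for ROS. Mean ± SEM of three independent experiments, compared against control.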

HeLa [15] = test: Induction of apoptosis in human HeLa cells assessed as increase in caspase-3 activity at 50 to 250 nM after 24 hrs by Western blot analysis; type: functional, cell-based; outline: as §3
HeLa [16] = test: Induction of apoptosis in human HeLa cells assessed as decrease in Bcl-2 levels at 50 to 250 nM after 24 hrs by Western blot analysis; type: functional, cell-based; outline: as §3
B16-BL6 [17] = test: Growth inhibition of mouse B16-BL6 cells after 72 hrs by MTT assay; type: functional; details: B16-BL6, 72 h
Outline: (§4)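 Murine BL6-B16 melanoma and EO771 breast tumor cells were exposed to compound for 72 h. GI50 is reported ± error.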

E0771 = test: Growth inhibition of mouse E0771 cells after 72 hrs by MTT assay; type: functional; details: E0771, 72 h; outline: as §4
B16-BL6 [18] = test: Antitumor activity mouse B16-BL6 cells implanted in C57BL/6 mouse assessed tumor growth inhibition at 7.5 mg/kg, ip dosed every other day for 18 days relative to control; type: functional; details: 432 h, read-out: TGI
Outline: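 Syngeneic allograft: C57BL/6 mice, six weeks old, given 2.5×10^5 BL6-B16 or E0771 cells subcutaneously in the dorsolateral flank in PBS. Dosing began at about 100 mm³. Test compound or reference was given intraperitoneally every other day in 50 μL DMSO, with DMSO vehicle controls. Tumor volume was compared with the vehicle group, 5 animals per group, mean ± SEM, by 2-way ANOVA with Bonferroni correction.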

K562 [19] = test: Cytotoxicity against human K562 cells after 16 hrs by SRB assay; details: K562, 16 h
[20] = read-out: LC50 (the source's name)

Q: With O=C1Nc2c(ccc3ccccc23)C1=Cc1c(-c2ccncc2)nc2sccn12 as the molecule, how does the GI50 (Melanoma cell line) read?
A: Its GI50 is 7.16 µM.

Q: And the TGI (Melanoma cell line)?
A: Its TGI is 72.9 µM.

Q: And the CC50 (Melanoma cell line; [20])?
A: The CC50 was 95.3 µM.

Q: And the GI50 (Leukemia cell)?
A: Its GI50 is 0.03 µM.

Q: And the TGI (Leukemia cell)?
A: The TGI was 79.5 µM.

Q: What about the GI50 [1] of the same molecule?
A: The GI50 was 0.03 µM.

Q: And the TGI [1]?
A: Its TGI is 39.9 µM.

Q: What about the CC50 [1, 20] of the same molecule?
A: The CC50 was 77 µM.

Q: What about the GI50 (Renal cancer cell line) of the same molecule?
A: Its GI50 is 11.8 µM.

Q: What about the TGI (Renal cancer cell line) of the same molecule?
A: Its TGI is 70.1 µM.

Q: What about the GI50 (Prostatic carcinoma cell) of the same molecule?
A: The GI50 was 0.02 µM.

Q: What about the TGI (Prostatic carcinoma cell) of the same molecule?
A: Its TGI is 55.9 µM.

Q: What about the CC50 (Prostatic carcinoma cell; [20]) of the same molecule?
A: Its CC50 is 80.1 µM.

Q: And the GI50 (Breast carcinoma cell)?
A: The GI50 was 0.04 µM.

Q: And the LC50 (concentration killing 50% of cells) (Breast carcinoma cell)?
A: Its LC50 (concentration killing 50% of cells) is 99 µM.

Q: What about the TGI (Breast carcinoma cell) of the same molecule?
A: Its TGI is 71.3 µM.

Q: What about the GI50 at 72 h [2] of the same molecule?
A: The GI50 at 72 h was 5.5 µM.

Q: And the Activity (A549 [3])?
A: Its Activity is “Dose-dependent effect”.

Q: And the Activity (HeLa [4])?
A: Its Activity is over 80%.

Q: And the Activity (HT-29 [5])?
A: The Activity was over 80%.

Q: And the Activity (HT-29 [6])?
A: Its Activity is “Active”.

Q: And the Activity (A549 [7])?
A: The Activity was “Active”.

Q: And the Activity (HeLa [8])?
A: The Activity was “Active”.

Q: And the Activity (K562 [9])?
A: Its Activity is 12%.

Q: What about the Activity (K562 [10]) of the same molecule?
A: Its Activity is 58%.

Q: And the Activity (HeLa [11])?
A: The Activity was “Active”.

Q: What about the Activity (HeLa [12]) of the same molecule?
A: The Activity was “Active”.

Q: And the Activity (A549 [13])?
A: The Activity was “Active”.

Q: And the Activity (HeLa [14])?
A: Its Activity is “Active”.

Q: What about the Activity (HeLa [15]) of the same molecule?
A: The Activity was “Active”.

Q: What about the Activity (HeLa [16]) of the same molecule?
A: The Activity was “Active”.

Q: What about the GI50 (B16-BL6 [17]) of the same molecule?
A: Its GI50 is 0.305 µM.

Q: And the GI50 (E0771)?
A: Its GI50 is 0.015 µM.

Q: And the inhibition in vivo at 7.5 mg/kg (B16-BL6 [18])?
A: Its inhibition in vivo at 7.5 mg/kg is 18%.

Q: And the IC50 (K562 [19])?
A: The IC50 was 0.03 µM.
